Experimental findings from PMC7223318 (Drug Delivery and Translational Research, 2020) are described below.

The subject of the data set is ARPE-19 cells. Description: Cellular uptake of FITC-labelled peptides, confocal microscopy. Type of data set: in vitro ADME, human. As to conditions: 1 h, 37 °C, confocal microscopy (Fig. 2). An outline of the steps: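 ARPE-19 cells (DMEM/F-12 GlutaMAX, 10% FBS, 1% AA) were seeded at 2 × 10^5 cells/ml in chamber slides and grown two nights. FITC-labelled peptides were applied for 1 h at 37 °C, 5% CO2, in culture medium or in hypoxic HAIR solution (K-gluconate/Na-gluconate/NMDG-based, bicarbonate). Cells were then PBS-washed, fixed in 4% formaldehyde, DAPI-counterstained and imaged by confocal microscopy.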

No end group written: not given here.

With KQIEIKKFK [Gap19], the “cellular uptake in hypoxic ARPE-19 cells” value (HAIR solution (hypoxia), FITC-labelled Gap19 100 μM or XG19 5 μM) was “undetectable”. For the same sequence, the “cellular uptake in normal ARPE-19 cells” value (normal culture medium, FITC-labelled Gap19 100 μM) is reported as “undetectable”.
